The text below walks through data of ChEMBL document CHEMBL1221386, “Synthesis and pharmacological evaluation of 3-aryl-3-azolylpropan-1-amines as selective triple serotonin/norepinephrine/dopamine reuptake inhibitors” (Bioorg Med Chem Lett, 2010).

For orientation: IC50 means the concentration needed to halve the response being measured. One may read the Tmax as the time at which the peak concentration occurs. Usually half-life stands for how long it takes for the measured level to halve. A word on the inhibition: it is the drop in the measured response relative to a control, in per cent. The term ED50 denotes the midpoint of the dose-response relation. One may read the AUC as concentration integrated over time. As usually defined, the AUC(0-inf) is the area under the concentration-time curve extrapolated to infinity.

In one data set the target is Cytochrome P450 2C19 (Homo sapiens, UniProt P33261). As to the kind of experiment: Inhibition of CYP2C19. Format: ADME.
Chain of Cytochrome P450 2C19 (P33261 whole entry): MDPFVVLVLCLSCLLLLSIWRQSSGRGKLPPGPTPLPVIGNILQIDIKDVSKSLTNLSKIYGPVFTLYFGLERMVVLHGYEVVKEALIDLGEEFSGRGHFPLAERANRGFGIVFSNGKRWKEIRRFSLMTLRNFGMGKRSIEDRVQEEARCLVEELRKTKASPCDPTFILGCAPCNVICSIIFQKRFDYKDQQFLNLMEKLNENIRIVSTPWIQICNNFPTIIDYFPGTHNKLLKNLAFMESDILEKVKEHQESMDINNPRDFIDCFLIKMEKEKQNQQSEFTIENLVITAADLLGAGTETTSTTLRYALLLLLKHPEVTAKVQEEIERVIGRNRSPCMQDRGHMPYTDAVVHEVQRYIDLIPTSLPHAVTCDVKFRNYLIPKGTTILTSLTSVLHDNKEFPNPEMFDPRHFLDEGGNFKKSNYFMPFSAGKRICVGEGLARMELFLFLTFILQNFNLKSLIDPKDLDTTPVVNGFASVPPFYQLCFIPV
Data set [1] is described as follows: Tmax in rat at 10 mg/kg, po. Format: ADME, organism-based. As to conditions: in vivo. Further details: dose 10 mg/kg, route oral.
A short description of data set [2]: Half life in rat liver microsomes. Format: ADME, Microsome. Summed up:
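Metabolic stability in human or rat liver microsomes. Half-lives measurable up to 60 min.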

Data set [3] deals with T1, 5-hydroxytryptamine receptor 2C (Homo sapiens) (UniProt P28335).
T1 sequence (whole entry): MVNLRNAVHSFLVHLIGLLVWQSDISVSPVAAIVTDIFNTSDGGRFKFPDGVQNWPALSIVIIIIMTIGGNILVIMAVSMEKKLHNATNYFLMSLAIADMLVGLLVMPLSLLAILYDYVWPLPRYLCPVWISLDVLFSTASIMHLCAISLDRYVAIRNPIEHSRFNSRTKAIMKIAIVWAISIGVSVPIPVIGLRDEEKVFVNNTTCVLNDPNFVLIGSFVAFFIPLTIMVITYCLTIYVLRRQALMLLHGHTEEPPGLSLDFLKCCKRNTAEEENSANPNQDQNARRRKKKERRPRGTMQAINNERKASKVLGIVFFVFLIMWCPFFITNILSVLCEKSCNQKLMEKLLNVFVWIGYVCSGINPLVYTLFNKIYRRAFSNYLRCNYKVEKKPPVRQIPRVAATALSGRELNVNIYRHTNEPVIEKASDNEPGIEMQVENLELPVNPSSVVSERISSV
As to the kind of experiment: Inhibition of 5HT2C receptor at 10 uM.

Data set [4] deals with Mus musculus. As to the kind of experiment: Antidepressant activity in po dosed mouse assessed as reduction of mobility time by forced swimming test. Format: functional. Summed up:
(§1)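 Mouse forced swimming test with oral dosing. Read-out is immobility time, expressed as % reduction of immobility. Minimal effective dose is the lowest dose with p <0.05. ED50 is given with 95% confidence limits. Doses are in mg/kg.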

Data set [5] concerns Mus musculus. Briefly: Antidepressant activity in mouse assessed as reduction of mobility time by forced swimming test at 10 mg/kg, po. Format: functional. Also on record: scale not given: the % may be the effect or the level left. Summed up:
as §1

Data set [6] in a line: AUC in rat at 10 mg/kg, po. Format: ADME, organism-based. Also on record: dose 10 mg/kg, route oral. As to conditions: plasma.
Data set [7] can be described thus: Half life in rat at 10 mg/kg, iv. Further details: dose 10 mg/kg, route intravenous. The conditions noted are these: in vivo. Format: ADME, organism-based.
The nature of data set [8]: Inhibition of alpha1 adrenergic receptor at 10 uM.
Data set [9] can be described thus: AUC (0 to infinity) in rat at 10 mg/kg, iv. Further details: time infinity, dose 10 mg/kg, route intravenous. Format: ADME, organism-based. As to conditions: plasma.
The next data set concerns the target Cytochrome P450 2C9 (Homo sapiens, UniProt P11712). As to the kind of experiment: Inhibition of CYP2C9. Format: ADME.
Data set [10] relates to Mus musculus. As to the kind of experiment: Potentiation of […]-induced serotonin syndrome like behavior in mouse at 30 mg/kg, po. Format: functional. Summed up:
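Mice, oral dosing. For serotonin potentiation, 5-hydroxytryptophan (5-HTP, serotonin precursor) is given to induce serotonin syndrome-like head twitch/stereotypy counts. Response is expressed as % potentiation relative to control group (0%). Minimal effective dose is the lowest dose reaching p <0.05. Doses are in mg/kg.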

Chain of Cytochrome P450 2C9 (P11712 whole entry): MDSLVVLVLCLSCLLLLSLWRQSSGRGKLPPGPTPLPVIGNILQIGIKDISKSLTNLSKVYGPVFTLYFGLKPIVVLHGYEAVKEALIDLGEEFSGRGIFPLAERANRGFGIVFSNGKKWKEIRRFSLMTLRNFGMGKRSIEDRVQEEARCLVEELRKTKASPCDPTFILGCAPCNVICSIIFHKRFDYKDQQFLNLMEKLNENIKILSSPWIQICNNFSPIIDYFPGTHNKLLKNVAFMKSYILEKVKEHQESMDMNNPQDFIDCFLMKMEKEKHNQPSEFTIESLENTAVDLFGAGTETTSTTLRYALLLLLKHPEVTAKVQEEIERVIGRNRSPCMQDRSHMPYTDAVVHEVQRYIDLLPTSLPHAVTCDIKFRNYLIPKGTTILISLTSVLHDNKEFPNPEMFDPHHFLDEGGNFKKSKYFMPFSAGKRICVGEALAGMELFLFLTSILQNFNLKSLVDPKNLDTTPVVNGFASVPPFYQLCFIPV

Consider `CNCC[C@@H](c1ccc(Cl)c(Cl)c1)n1nnc(C)n1`, for which the IC50 against Cytochrome P450 2C19 and on Cytochrome P450 2C9 was > 10 µM each time. Moreover, the Tmax in data set [1] was determined as 45 min. Also, the half-life in [2] is 56 min; in data set [7], 187 min. In addition, the inhibition in data set [3] is 66%; in data set [8], < 20%. Besides, in the data set on Mus musculus [4], the ED50 was found to be 22.2 mg/kg. The minimal effective dose with Mus musculus [4] (read-out: MED) amounted to 10 mg/kg. For the same compound, the Activity with Mus musculus [5] worked out at 14.9%; in the data set with Mus musculus [10], 158%. Further, the AUC in [6] is 1280 ng·h/mL. The compound also showed an AUC(0-inf) in [9] of 4150 ng·h/mL.
